# High-throughput results: PubChem, several laboratories
# Shown are actives, neighbours in structure and some others; about 1.5% of the full set was active somewhere.
# TPT1 inhibitor – Candida albicans TPT1 enzyme inhibitors, primary screen, biochemical, fluorescence polarization | inhibition, % at 5 µM | tRNA 2'-phosphotransferase TPT1 (Candida albicans SC5314) | recombinant caTPT1, FP RNA substrate dephosphorylation | hit rate 0.81% among 300,000;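 active = inhibition above the mean of all tested compounds plus 3 SD, set per screening campaign, cut at about 24% in these data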;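 also: plate controls were DMSO alone for no effect and ferristatin control at 100 nM for full effect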
# Rpn11 inh – Rpn11 (PSMD14) deubiquitinase inhibitors, primary screen, biochemical, fluorescence polarization, uHTS; 26S proteasome non-ATPase regulatory subunit 14 (Homo sapiens), O00487; human 26S proteasome, Ub4-pepOG fluorescence polarization; 20S core pre-blocked with epoxomicin; inhibition, % at 20 µM; hit rate 0.59% among 360,000;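 active = inhibition at 20 µM, scaled to each plate's controls, above about 33%, limit read from the data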
# Target sequence (O00487 whole entry, looked up): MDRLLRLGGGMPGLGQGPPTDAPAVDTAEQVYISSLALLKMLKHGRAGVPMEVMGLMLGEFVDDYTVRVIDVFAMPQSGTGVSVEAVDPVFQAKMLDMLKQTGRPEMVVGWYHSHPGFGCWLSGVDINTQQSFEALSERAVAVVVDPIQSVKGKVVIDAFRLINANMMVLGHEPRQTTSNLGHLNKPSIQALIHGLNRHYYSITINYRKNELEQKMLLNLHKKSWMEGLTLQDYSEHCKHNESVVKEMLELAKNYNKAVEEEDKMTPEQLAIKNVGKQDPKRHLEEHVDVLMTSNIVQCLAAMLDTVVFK
# HNF4A DNA FP – change in binding of human HNF4A to DNA, primary screen, biochemical, fluorescence polarization, FITC-DNA | AID 1224865, 2016 | activity change, % at 10 µM | Hepatocyte nuclear factor 4-alpha (Homo sapiens), P41235 | 1 h | hit rate 0.3% among 360,000; in the data active = activity change above about 30%, passing the limit was not always enough
# CSN inh – inhibitors of CSN-mediated cullin deneddylation, primary screen, biochemical, fluorescence polarization, uHTS; Purified CSN, SCF-Nedd8-OG deneddylation; inhibition, % at 12.5 µM; AID 651999, 2013; COP9 signalosome complex subunit 5 (Homo sapiens), Q92905; hit rate 0.38% among 360,000;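 active = pattern-corrected inhibition above about 35%, with an unprinted fluorescence ratio check between 0.5 and 1.5, limit read from the data, passing the limit was not always enough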;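 also: 0% = enzyme with substrate and 100% = substrate without enzyme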
# Target sequence (Q92905 whole entry, looked up, one chain of several): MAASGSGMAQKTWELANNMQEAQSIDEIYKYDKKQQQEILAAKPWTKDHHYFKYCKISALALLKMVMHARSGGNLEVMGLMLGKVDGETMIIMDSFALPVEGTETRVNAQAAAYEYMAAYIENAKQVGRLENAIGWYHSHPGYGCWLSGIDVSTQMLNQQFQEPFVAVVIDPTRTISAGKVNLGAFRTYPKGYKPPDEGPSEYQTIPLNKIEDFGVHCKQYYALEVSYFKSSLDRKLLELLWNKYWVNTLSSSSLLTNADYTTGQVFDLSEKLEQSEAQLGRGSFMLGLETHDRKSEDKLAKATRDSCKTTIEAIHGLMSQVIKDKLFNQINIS
#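 Assay system: Purified human Csn5 enzyme expressed in HEK293T cells | Amount: Enzyme 0.24 nM | Measured by: Fluorescence polarization readout | Medium: Tris/NaCl/DTT buffer, pH 7.5 | Compound dosing: One concentration, 12.5 µM, 0.25% DMSO | Times: 90 min incubation of compound, enzyme and substrate at room temperature | Control set: no-enzyme wells high, enzyme-with-substrate wells low | Read-out: % inhibition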
# TPT1 inh confirm – Candida albicans TPT1 inhibitors, confirmation, biochemical, fluorescence polarization, triplicate; shares compounds with TPT1 inhibitor; recombinant caTPT1, RNase T1 coupled; inhibition, % at 5 µM; hit rate 74% among 2,400; AID 2149, 2009;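 active = inhibition above the primary screen limit, the mean inhibition of all tested compounds plus 3 SD, cut at about 25% in these data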
# RNase T1 inh – RNase T1 inhibitors, counter-screen for TPT1 inhibitor project, biochemical, fluorescence polarization; shares compounds with TPT1 inhibitor; RNase T1 cleavage, 1536-well; inhibition, % at 5 µM; hit rate 83% among 2,400; AID 2153, 2009;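 active = inhibition above the solvent-only control well mean plus 3 SD, limit set per screening run, cut at about 23% in these data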;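 also: plate controls were DMSO wells with enzyme for no effect and wells without RNase T1 for full effect; inhibitors block cleavage so intact labeled substrate keeps polarization high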
# Active calls of the source: *; . = not tested or not shown.
SMILES,TPT1 inhibitor,Rpn11 inh,HNF4A DNA FP,CSN inh,TPT1 inh confirm,RNase T1 inh
O=c1oc2ccccc2nc1/C=C(O)/C=C/c1ccc(F)cc1,3.3,11.4,3.0,1.6,.,.
O=C1c2cccc3cccc(c23)C(=O)N1CCO,.,-1.5,0.6,-5.5,.,.
CCN(CC)c1ccc(/C=C2\C(=O)c3ccc(C(=O)O)cc3C2=O)cc1,142.5*,.,84.0*,110.5,121.5*,115.7*
COc1ccc(Nc2cc(C)nc3ccc(C)cc23)cc1,.,-8.5,0.6,4.5,.,.
O=C1N=C(N2CCOCC2)S/C1=C/c1ccc(-c2ccc(F)cc2)o1,11.4,0.8,8.0,5.8,.,.
CCOC(=O)c1c(NC(=O)C(C)OC(=O)C2=COCCO2)sc2c1CCCC2 (centres undefined),.,3.0,3.2,-4.0,.,.
Cc1ccc(/C=C2\C(=N)N3N=C(CC(=O)N4CCOCC4)SC3=NC2=O)o1,0.7,-4.7,-2.7,8.5,.,.
COc1cc(OC)c(C(=O)OCC(=O)NCCc2ccccc2)cc1OC,71.6*,-1.1,4.1,-11.2,0.9,5.7
CCOc1cc(/C=C2/C(=O)NN(c3cccc(Cl)c3)C2=O)ccc1O,42.8*,23.0,2.0,6.7,66.1*,84.4*
CC(=O)c1sc(N/N=C\c2c(O)ccc3ccccc23)nc1C,117.1*,.,83.2*,35.0,124.5*,119.5*
CC(/C=C/c1ccc(N(C)C)cc1)=N\N=C(/N)SC1CC(=O)N(c2ccc(C(=O)O)cc2)C1=O (centres undefined),26.5*,.,40.2*,13.2,27.9*,42.7*
O=C(Cc1ccc(Cl)cc1)NNC(=S)NC(=O)c1cccnc1,35.2*,-1.3,2.9,-2.1,45.0*,58.2*
CCOc1ccccc1C1C(C#N)=C(N)SC(N)=C1C#N,82.5*,.,104.1,41.6,56.0*,67.3*
Cc1ccc(S(=O)(=O)NC(C(=O)Oc2ccc3ccc(=O)oc3c2)c2ccccc2)cc1 (centres undefined),1.0,-8.5,1.6,2.0,.,.
O=C1N=C(N2CCOCC2)SC1=Cc1ccco1,.,18.4,8.3,0.9,.,.
CCN(CC)c1ccc(C=C(c2nnnn2-c2ccccc2)c2nnnn2-c2ccccc2)cc1,68.9*,.,29.6,21.8,93.8*,104.2*
Cc1ccc(S(=O)(=O)N2CCOCC2)cc1C(=O)OCC(=O)NCCc1ccccc1,.,9.0,-1.9,-0.6,.,.
CCCS(=O)(=O)NC(=O)C1(C)CCCN(C(=O)c2ccco2)C1 (centres undefined),.,-4.2,2.0,0.3,.,.
CC(C(=O)O)N1C(=O)/C(=C/c2cccn2C)SC1=S (centres undefined),96.3*,.,84.7*,47.6*,104.7*,118.0*
COc1ccc(-c2ccc3c(N)c(C(=O)c4cccc(OC)c4)sc3n2)cc1,63.5*,15.5,13.0,3.9,63.3*,74.2*
COc1cc(C2C(C#N)=C(N)N(c3ccc(F)cc3)C3=C2S(=O)(=O)CC3)ccc1O (centres undefined),31.8*,31.3,15.1,13.4,13.3,26.2*
Cc1ccc(NC(=O)CN2C(=O)S/C(=C\c3ccc(OCC(=O)O)c(Br)c3)C2=O)cc1,1.3,-3.0,-4.0,-0.2,.,.
CCOC(=O)/C(C#N)=C/c1ccc(OC(=O)c2ccccn2)cc1,10.7,31.2,15.6,9.7,.,.
O=C(O)c1ccccc1N/N=C\c1ccnc2ccccc12,24.3*,7.2,-4.0,4.0,17.6,29.9*
COc1ccc(NC(=O)C(CCS(C)(=O)=O)NC(C)=O)cc1 (centres undefined),-1.2,0.1,1.4,1.8,.,.
SMILES,TPT1 inhibitor,Rpn11 inh,HNF4A DNA FP,CSN inh,TPT1 inh confirm,RNase T1 inh
O=C(Cc1cccs1)N1CCN(c2ccc([N+](=O)[O-])cc2)CC1,7.4,9.1,4.0,-1.7,.,.
O=c1oc2ccccc2nc1/C=C(O)/C=C\c1ccccc1,26.9*,10.7,5.9,2.0,17.1,27.6*
C=CCSc1nc(-c2ccc3c(c2)OCO3)cc(C(F)(F)F)c1C#N,-0.9,-5.7,-2.5,6.4,.,.
Cc1nn(-c2ccccc2)c(N2CCCC2)c1/C=C1\N=C(c2ccc(OC(C)C)cc2)OC1=O,43.3*,.,1.1,0.4,72.6*,81.4*
CC(C)(C)OC(=O)C[C@H]1C/C=C\C[C@H](CC(=O)NCCO)C(=O)N[C@@H](Cc2ccccc2)COC1=O,.,-0.3,2.1,5.0,.,.
COc1ccccc1/C=N/NC(=O)COCC(=O)N/N=C/c1ccccc1OC,-0.3,-5.8,2.4,0.0,.,.
CC1=NN(c2ccccc2)C(=O)/C1=C\c1cc(C)n(-c2ccccc2)c1C,-5.8,11.8,7.2,2.2,.,.
C=CCN1C(=O)N/C(=C/c2ccc(N3CCOCC3)o2)C1=O,28.9*,.,.,.,104.6*,112.5*
CCOc1cc(/C=N\Nc2ccc([N+](=O)[O-])cc2)ccc1OCC(=O)Nc1ccc(C)c(C)c1,45.9*,.,125.5,4.5,30.4*,35.0*
Cc1c(C)n(CC(O)CN2CCCCC2)c2ccccc12 (centres undefined),-4.0,4.7,1.9,-4.0,.,.
N#CC1=C(N)SC(N)=C(C#N)C1c1cccc(Oc2ccccc2)c1,111.1*,.,135.7,38.6,53.8*,69.4*
COCCCNC(=O)/C(C#N)=C1\N=C(NC(=O)c2cccs2)c2ccccc21,31.4*,18.7,19.1,11.7,9.9,15.1
CN=C1S/C(=C\c2ccc(N3CCCC3)c(F)c2)C(=O)N1C,29.7*,10.6,13.2,9.7,52.4*,65.9*
C=CCOc1ccc(C2NC(=O)c3ccccc3O2)cc1OC (centres undefined),.,-2.0,1.8,-0.4,.,.
COc1cc(/C=C2\SC(=S)N(Nc3ccccc3)C2=O)cc(OC)c1OC,4.4,4.9,4.2,5.4,.,.
COc1ccc(S(=O)(=O)N2CCC(C(=O)NN3CCCCC3)CC2)cc1,.,-1.2,1.4,-2.5,.,.
N#C/C(=C\c1ccc([N+](=O)[O-])o1)C(=O)Nc1ccc(F)cc1,39.5*,.,15.2,23.4,42.4*,54.7*
CN(C(=O)c1cccc(NC(=O)Cc2ccc(NC(=O)C3CCN(C(=O)CCc4ccccc4)CC3)cc2)c1)C1CCC1,.,0.0,1.8,1.1,.,.
O=C(N/N=C/c1ccc([N+](=O)[O-])o1)c1cc(-c2ccc(-c3ccccc3)cc2)nc2ccccc12,2.4,5.1,-4.8,3.5,.,.
O=C(CSC1=N/C(=C/c2ccco2)C(=O)N1c1ccc(OC(F)F)cc1)NC1CCS(=O)(=O)C1 (centres undefined),28.0*,27.4,23.8,3.0,26.0*,34.0*
